Paper PMC7382256 (Proceedings of the National Academy of Sciences of the …, 2020)
pKd: −log10 of the molar value.

Columns and labels:
Assay type in all cases: binding
c-di-GMP [1] = assay: Isothermal titration calorimetry; conditions: ITC, 50 mM Tris·HCl pH 8.0, 100 mM NaCl, 15 °C; one-site model
Outline: (§1)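 Peptide or protein, c-di-GMP and buffer were degassed for 15 min; runs at 15 °C. Format 1: cell held about 10 µM peptide/protein and syringe about 200 µM c-di-GMP, 30 injections at 250-s spacing. Format 2 (reverse): cell held about 20 µM c-di-GMP and syringe about 100 µM peptide/protein, 18 injections at 120-s spacing. Concentrations were set by absorbance at 1-cm path.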

CSP1 = CSP1 (Caulobacter vibrioides, UniProt A0A0H3CCM2)
Outline: as §1

CSP2 = CSP2 (Caulobacter vibrioides, UniProt A0A0H3CCM2, K168R)
CSP3 = CSP3 (Caulobacter vibrioides, UniProt A0A0H3CCM2, K168R)
CSP4 = CSP4 (Caulobacter vibrioides, UniProt A0A0H3CCM2, K168R)
CSP6 = CSP6 (Caulobacter vibrioides, UniProt A0A0H3CCM2, K168R)
CSP7 = CSP7 (Caulobacter vibrioides, UniProt A0A0H3CCM2, K168R)
CSP9 = CSP9 (Caulobacter vibrioides, UniProt A0A0H3CCM2, D154A/K168R)
CSP10 = CSP10 (Caulobacter vibrioides, UniProt A0A0H3CCM2, K168R/R155A)
CSP11 = CSP11 (Caulobacter vibrioides, UniProt A0A0H3CCM2, K168R/R156A)
CSP12 = CSP12 (Caulobacter vibrioides, UniProt A0A0H3CCM2, K168R/R157A)
CSP13 = CSP13 (Caulobacter vibrioides, UniProt A0A0H3CCM2, F158A/K168R)
CSP14 = CSP14 (Caulobacter vibrioides, UniProt A0A0H3CCM2, K168R/N159A)
CSP15 = CSP15 (Caulobacter vibrioides, UniProt A0A0H3CCM2, K168R/S160A)
CSP16 = CSP16 (Caulobacter vibrioides, UniProt A0A0H3CCM2, A161L/K168R)
CSP17 = CSP17 (Caulobacter vibrioides, UniProt A0A0H3CCM2, D162A/K168R)
CSP18 = CSP18 (Caulobacter vibrioides, UniProt A0A0H3CCM2, K168R/Y163A)
CSP19 = CSP19 (Caulobacter vibrioides, UniProt A0A0H3CCM2, K164A/K168R)
CSP20 = CSP20 (Caulobacter vibrioides, UniProt A0A0H3CCM2, G165A/K168R)
CSP21 = CSP21 (Caulobacter vibrioides, UniProt A0A0H3CCM2, K168R/P166A)
CSP22 = CSP22 (Caulobacter vibrioides, UniProt A0A0H3CCM2, K168R/R167A)
CSP23 = CSP23 (Caulobacter vibrioides, UniProt A0A0H3CCM2, K168A)
CSP25 = CSP25 (Caulobacter vibrioides, UniProt A0A0H3CCM2, K168R/K170A)
CSP26 = CSP26 (Caulobacter vibrioides, UniProt A0A0H3CCM2, A171L/K168R)
CSP27 = CSP27 (Caulobacter vibrioides, UniProt A0A0H3CCM2, D172A/K168R)
CSP28 = CSP28 (Caulobacter vibrioides, UniProt A0A0H3CCM2, DEL157/K168R)
CSP29 = CSP29 (Caulobacter vibrioides, UniProt A0A0H3CCM2, DEL158/K168R)
CSP30 = CSP30 (Caulobacter vibrioides, UniProt A0A0H3CCM2, DEL159/K168R)
CSP31 = CSP31 (Caulobacter vibrioides, UniProt A0A0H3CCM2, DEL160/K168R)
CSP32 = CSP32 (Caulobacter vibrioides, UniProt A0A0H3CCM2, DEL161/K168R)
H6-MBP-CSP2 = H6-MBP-CSP2 (Caulobacter vibrioides, UniProt A0A0H3CCM2, K168R)
c-di-GMP [2] = assay: Microscale thermophoresis; conditions: N-terminally FITC-labeled CSP4
Outline: (§2)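 Binding of nucleotides to an N-terminally FITC-labelled, C-terminally amidated synthetic peptide (≥70% purity, dissolved in ultrapure water, concentration by spectrophotometry). Measured by microscale thermophoresis in standard-treated capillaries with blue-channel fluorescence, 30 s infrared heating at 50% of maximum laser power, then 5 s cooling. Buffer: 50 mM Tris·HCl pH 8.0, 100 mM NaCl, 0.1% polysorbate 20.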

GMP = assay: Microscale thermophoresis; conditions: N-terminally FITC-labeled CSP4
Outline: as §2

GTP = assay: Microscale thermophoresis; conditions: N-terminally FITC-labeled CSP4
Outline: as §2

pGpG = assay: Microscale thermophoresis; conditions: N-terminally FITC-labeled CSP4
Outline: as §2

3′3′-c-di-AMP = assay: Microscale thermophoresis; conditions: N-terminally FITC-labeled CSP4
Outline: as §2

3′3′-cGAMP = assay: Microscale thermophoresis; conditions: N-terminally FITC-labeled CSP4
Outline: as §2

2′3′-cGAMP = assay: Microscale thermophoresis; conditions: N-terminally FITC-labeled CSP4
Outline: as §2

Sequence of CSP1 (A0A0H3CCM2 140-174): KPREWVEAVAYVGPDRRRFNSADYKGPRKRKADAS
Sequence of CSP3 (A0A0H3CCM2 144-172 K168R): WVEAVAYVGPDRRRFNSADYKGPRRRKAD
Sequence of CSP2 (A0A0H3CCM2 140-174 K168R): as the sequence (A0A0H3CCM2 140-174) above, with K29R counted along it
Sequence of H6-MBP-CSP2 (A0A0H3CCM2 140-174 K168R): as the sequence (A0A0H3CCM2 140-174) above, with K29R counted along it

Molecule: DRRRFNSADYKGPRRR [CSP8]
- Kd to c-di-GMP (c-di-GMP [1]): No binding

Molecule: Nc1nc2c(ncn2[C@@H]2O[C@@H]3CO[P@](=O)(O)O[C@H]4[C@@H](O)[C@H](n5cnc6c(=O)[nH]c(N)nc65)O[C@@H]4CO[P@](=O)(O)O[C@H]3[C@H]2O)c(=O)[nH]1 [c-di-GMP, cyclic diguanylate (3'3'-c-di-GMP)]
- pKd (CSP1): 6.97
- pKd (CSP2): 7.72
- pKd (CSP3): 6.81
- pKd (CSP4): 6.75
- pKd (CSP6): 5.85
- pKd (CSP7): 5.77
- pKd (CSP9): 5.76
- pKd (CSP10): 5.83
- pKd (CSP11): 5.82
- pKd (CSP12): 6.11
- pKd (CSP13): 6.85
- pKd (CSP14): 6.66
- pKd (CSP15): 6.68
- pKd (CSP16): 6.99
- pKd (CSP17): 6.84
- pKd (CSP18): 5.36
- pKd (CSP19): 6.58
- pKd (CSP20): 5.12
- pKd (CSP21): 6.46
- pKd (CSP22): 5.74
- pKd (CSP23): 5.32
- pKd (CSP25): 6.56
- pKd (CSP26): 6.60
- pKd (CSP27): 5.76
- pKd (CSP28): 5.98
- pKd (CSP29): 5.90
- pKd (CSP30): 5.90
- pKd (CSP31): 6.36
- pKd (CSP32): 6.47
- pKd (H6-MBP-CSP2): 6.90

Molecule: Ac-DRRRFNSADYKGPRRRKAD-NH2 [CSP4]
- binding of c-di-GMP (MST) (c-di-GMP [2]): only c-di-GMP binding to CSP4 was observed
- binding of GMP (MST) (GMP): none of the related nucleotides or CDNs was able to bind
- binding of GTP (MST) (GTP): none of the related nucleotides or CDNs was able to bind
- binding of pGpG (MST) (pGpG): none of the related nucleotides or CDNs was able to bind
- binding of 3′3′-c-di-AMP (MST) (3′3′-c-di-AMP): none of the related nucleotides or CDNs was able to bind
- binding of 3′3′-cGAMP (MST) (3′3′-cGAMP): none of the related nucleotides or CDNs was able to bind
- binding of 2′3′-cGAMP (MST) (2′3′-cGAMP): none of the related nucleotides or CDNs was able to bind

Molecule: RRRFNSADYKGPRRR [CSP5]
- Kd to c-di-GMP (c-di-GMP [1]): No binding
